This note sets out measurements from ChEMBL document CHEMBL4699596, “Therapeutic Targeting of MMP-12 for the Treatment of Chronic Obstructive Pulmonary Disease” (J Med Chem, 2020).

Data set [1] addresses Matrix metalloproteinase-14 (Homo sapiens) (UniProt P50281). Put plainly: Inhibition of recombinant human His-tagged MMP14 expressed in Escherichia coli at 4 to 25 nM using 5-FAM/QXL520 FRET peptide as substrate preincubated for 15 mins followed by substrate addition and measured at 3 mins interval for 60 mins by fluorescence assay. To be noted: dose nM 4-25, time 75.0 min. The procedure, abridged:
(§1)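 Catalytic domains, 10 ng enzyme, preincubated with inhibitor 15 min at RT. FRET substrate (SensoLyte 520 kit) then added, fluorescence read every 3 min for 60 min. Inhibitors at 25 nM or 4 nM; percent inhibition reported.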

Data set [2] deals with Stromelysin-1 (Homo sapiens) (UniProt P08254). Put plainly: Inhibition of recombinant human His-tagged MMP3 catalytic domain (Pro19 to Glu271 residues) expressed in Escherichia coli at 4 to 25 nM using 5-FAM/QXL520 FRET peptide as substrate preincubated for 15 mins followed by substrate addition and measured at 3 mins interval for 60 mins by fluorescence assay. To be noted: dose nM 4-25, time 75.0 min. The procedure, abridged: as §1

For data set [3], the target named is T1, Macrophage metalloelastase (Homo sapiens, UniProt P39900). Put plainly: Potency index, ratio of MMP408 IC50 to test compound IC50 for inhibition of recombinant human MMP12 catalytic domain (Gly106 to Gly263 residues) expressed in Escherichia coli BL21 Codon Plus cells.
Target sequence in this assay (P39900 106-470 limits assumed): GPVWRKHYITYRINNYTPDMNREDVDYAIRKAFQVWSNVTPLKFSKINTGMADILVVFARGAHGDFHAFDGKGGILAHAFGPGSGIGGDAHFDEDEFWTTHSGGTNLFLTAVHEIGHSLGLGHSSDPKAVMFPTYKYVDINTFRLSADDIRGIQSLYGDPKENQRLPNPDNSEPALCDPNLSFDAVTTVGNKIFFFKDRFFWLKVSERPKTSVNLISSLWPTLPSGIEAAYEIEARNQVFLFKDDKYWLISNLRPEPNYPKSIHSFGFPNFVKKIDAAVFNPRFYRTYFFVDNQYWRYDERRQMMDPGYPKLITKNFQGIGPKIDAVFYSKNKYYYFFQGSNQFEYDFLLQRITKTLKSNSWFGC
For data set [4], the system named is Mus musculus. Put plainly: Protection against porcine elastase-induced emphysema in ip dosed C57BL/6 mouse model assessed as effect on total BALF cellularity/influx administered once daily for 7 days measured 21 days post initial elastase instillation. It counts as functional, organism-based. As to conditions: time 19.0 day. In a few lines: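 Same elastase and dosing scheme as line 10 (C57BL/6, intranasal 0.9 U PPE, daily i.p. for 7 days from day 2). At day 21 BAL cell pellet taken up in 200 μl PBS and counted on a hemocytometer. Cytospin differentials of 300 cells per slide. Two-way ANOVA with Tukey post-hoc.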

For data set [5], the target named is Matrix metalloproteinase-9 (Homo sapiens) (UniProt P14780). Kind of data set: Inhibition of recombinant human 6His-tagged MMP9 catalytic domain (112 to 445 residues) expressed in Escherichia coli at 4 to 25 nM using 5-FAM/QXL520 FRET peptide as substrate preincubated for 15 mins followed by substrate addition and measured at 3 mins interval for 60 mins by fluorescence assay. As to conditions: dose nM 4-25, time 75.0 min. The procedure, abridged:
as §1

Data set [6] concerns the target T2, Interstitial collagenase (Homo sapiens) (UniProt P03956).
T2 sequence (whole entry): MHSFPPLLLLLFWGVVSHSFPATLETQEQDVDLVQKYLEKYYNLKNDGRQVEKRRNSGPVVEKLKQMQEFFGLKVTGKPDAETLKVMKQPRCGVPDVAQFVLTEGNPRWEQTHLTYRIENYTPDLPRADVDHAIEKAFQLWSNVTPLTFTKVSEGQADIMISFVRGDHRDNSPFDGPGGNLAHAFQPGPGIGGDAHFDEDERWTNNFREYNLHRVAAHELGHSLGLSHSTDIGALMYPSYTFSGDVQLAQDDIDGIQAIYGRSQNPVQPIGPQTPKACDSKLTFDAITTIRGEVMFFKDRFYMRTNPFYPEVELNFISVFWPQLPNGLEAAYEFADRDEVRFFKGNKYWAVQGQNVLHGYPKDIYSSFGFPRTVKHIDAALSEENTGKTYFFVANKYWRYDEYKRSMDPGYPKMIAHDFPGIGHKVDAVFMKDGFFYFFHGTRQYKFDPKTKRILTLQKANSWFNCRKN
Kind of data set: Inhibition of recombinant human 6His-tagged MMP1 catalytic domain (106 to 261 residues) expressed in Escherichia coli at 4 to 25 nM using 5-FAM/QXL520 FRET peptide as substrate preincubated for 15 mins followed by substrate addition and measured at 3 mins interval for 60 mins by fluorescence assay. As to conditions: dose nM 4-25, time 75.0 min. The procedure, abridged: as §1

The target of data set [7] is Collagenase 3 (Homo sapiens) (UniProt P45452). Kind of data set: Inhibition of recombinant human 6His-tagged MMP13 catalytic domain (104 to 274 residues) expressed in Escherichia coli at 4 to 25 nM using 5-FAM/QXL520 FRET peptide as substrate preincubated for 15 mins followed by substrate addition and measured at 3 mins interval for 60 mins by fluorescence assay. As to conditions: dose nM 4-25, time 75.0 min. The procedure, abridged: as §1

The target of data set [8] is T1, Macrophage metalloelastase. Put plainly: Inhibition of recombinant human MMP12 catalytic domain (Gly106 to Gly263 residues) expressed in Escherichia coli BL21 Codon Plus cells using 5-FAM/QXL520 FRET peptide as substrate preincubated for 15 mins followed by substrate addition and measured at 3 mins interval for 60 mins by fluorescence assay.
Target sequence in this assay (P39900 whole entry, the tested form may be a part): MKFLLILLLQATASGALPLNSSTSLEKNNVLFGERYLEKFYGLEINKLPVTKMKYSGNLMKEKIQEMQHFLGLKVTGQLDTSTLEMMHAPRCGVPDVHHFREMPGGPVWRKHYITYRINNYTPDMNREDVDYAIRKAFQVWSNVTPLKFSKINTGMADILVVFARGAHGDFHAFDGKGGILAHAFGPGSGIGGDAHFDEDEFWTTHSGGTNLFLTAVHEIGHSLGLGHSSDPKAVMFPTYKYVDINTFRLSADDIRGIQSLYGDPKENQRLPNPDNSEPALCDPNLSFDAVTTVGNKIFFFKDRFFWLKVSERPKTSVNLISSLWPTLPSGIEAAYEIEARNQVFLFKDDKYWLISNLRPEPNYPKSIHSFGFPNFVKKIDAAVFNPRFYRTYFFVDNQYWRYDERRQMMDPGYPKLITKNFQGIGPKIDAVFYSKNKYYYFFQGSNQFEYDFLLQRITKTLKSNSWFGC
Data set [9] relates to Mus musculus. Kind of data set: Protection against porcine elastase-induced emphysema in ip dosed C57BL/6 mouse model assessed as decrease in emphysema-like pathology administered once daily for 7 days measured 21 days post initial elastase instillation by H and E staining based light microscopic analysis. It counts as functional, organism-based. As to conditions: time 19.0 day. The procedure, abridged:
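Male and female C57BL/6 mice, 6–8 weeks, given one intranasal dose of 0.9 U porcine pancreatic elastase in 50 μl PBS (saline controls). From day 2, daily i.p. vehicle or inhibitor for 7 days. At day 21 lungs formalin-inflated at 20 cm pressure, paraffin-embedded, H&E-stained and imaged at 10x. Mean linear intercept = line length/alveolar wall intersections. Two-way ANOVA with Tukey.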

Data set [10] can be described thus: Cmax in Balb/c mouse at 30 mg/kg, ip by LC-MS/MS analysis. Format: ADME, organism-based. Further details: route intraperitoneal, dose 30 mg/kg. As to conditions: in vivo. In a few lines: (§2)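 Single i.p. dose of 30 mg/kg to 5 Balb-C mice (22–26 g) in 10% DMSO, 40% PEG400, 10% (2-hydroxypropyl)-β-cyclodextrin in PBS. Retro-orbital blood taken at 30 min, 1, 2, 4, 8 and 24 h. Plasma drug measured by extraction and LC/MS against a calibration curve of purified agent.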

Data set [11] in a line: Tmax in Balb/c mouse at 30 mg/kg, ip by LC-MS/MS analysis. To be noted: in vivo. It counts as ADME, organism-based. In a few lines:
as §2

Data set [12] can be described thus: Ratio of Cmax in Balb/c mouse at 30 mg/kg, ip to IC90 for inhibition of recombinant human MMP12 catalytic domain (Gly106 to Gly263 residues) expressed in Escherichia coli BL21 Codon Plus cells. As to conditions: in vivo. It counts as organism-based.
The nature of data set [13]: Half life in Balb/c mouse at 30 mg/kg, ip by LC-MS/MS analysis. Format: ADME, organism-based. To be noted: in vivo. In a few lines: as §2
Data set [14] addresses T1, Macrophage metalloelastase. Kind of data set: Binding affinity to recombinant human 15N-labelled MMP12 catalytic domain (Gly106 to Gly263 residues) expressed in Escherichia coli BL21 Codon Plus cells assessed as ratio of peak intensities of L212 and I220 in bound versus the unbound form at 10 uM by 1D-1H NMR analysis.
Target sequence in this assay (P39900 106-470 limits assumed): as the sequence (P39900 106-470 limits assumed) above

Activity calls are given as the source filed them. The calls are words filed in the database; no cut-off is given here. Non-standard residues stand in square brackets, D forms with d. Residues, ends and D or L forms follow the SMILES beside them. *: point of attachment. d(hPhe) = N[C@H](CCc1ccccc1)C(=O)O; Bn = c1ccc(C*)cc1; NHOH = ON*

Chain of Matrix metalloproteinase-9 (Homo sapiens) (P14780 whole entry, the tested form may be a part): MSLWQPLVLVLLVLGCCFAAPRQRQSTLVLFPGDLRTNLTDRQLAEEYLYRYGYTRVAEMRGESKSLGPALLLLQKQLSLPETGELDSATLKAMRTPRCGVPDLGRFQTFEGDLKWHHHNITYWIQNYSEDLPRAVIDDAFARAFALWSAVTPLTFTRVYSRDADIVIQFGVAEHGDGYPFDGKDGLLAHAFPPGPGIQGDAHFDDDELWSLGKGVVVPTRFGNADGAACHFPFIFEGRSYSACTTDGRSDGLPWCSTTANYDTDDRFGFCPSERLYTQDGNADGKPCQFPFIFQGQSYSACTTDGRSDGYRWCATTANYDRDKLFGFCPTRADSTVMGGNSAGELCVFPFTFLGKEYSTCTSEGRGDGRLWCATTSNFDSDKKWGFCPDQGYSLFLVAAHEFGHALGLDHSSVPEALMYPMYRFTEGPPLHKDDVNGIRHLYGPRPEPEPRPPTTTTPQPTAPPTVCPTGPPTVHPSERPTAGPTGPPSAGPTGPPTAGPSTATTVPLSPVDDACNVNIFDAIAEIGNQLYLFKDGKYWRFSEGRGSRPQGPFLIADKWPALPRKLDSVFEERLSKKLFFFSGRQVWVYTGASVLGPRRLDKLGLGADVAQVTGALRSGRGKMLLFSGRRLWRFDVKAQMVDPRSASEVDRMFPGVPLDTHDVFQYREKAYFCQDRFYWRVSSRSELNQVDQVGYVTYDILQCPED
Chain of Stromelysin-1 (Homo sapiens) (P08254 100-477 limits assumed): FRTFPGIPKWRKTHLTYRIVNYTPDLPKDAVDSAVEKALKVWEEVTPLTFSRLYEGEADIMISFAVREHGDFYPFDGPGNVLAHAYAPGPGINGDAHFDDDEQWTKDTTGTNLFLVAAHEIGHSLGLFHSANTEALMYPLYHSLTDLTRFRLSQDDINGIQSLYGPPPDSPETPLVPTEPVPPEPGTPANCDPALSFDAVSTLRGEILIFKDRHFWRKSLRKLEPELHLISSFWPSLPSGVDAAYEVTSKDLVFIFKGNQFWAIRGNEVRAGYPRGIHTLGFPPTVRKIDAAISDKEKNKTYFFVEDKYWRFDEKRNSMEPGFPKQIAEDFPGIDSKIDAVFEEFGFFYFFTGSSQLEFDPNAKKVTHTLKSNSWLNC

One may read the IC50 as the concentration at which inhibition is half-maximal. In the case of `COc1ccc(CCC[C@H](NC(=O)CN2CCOCC2)C(=O)N[C@H](CCc2ccc(OC)cc2)C(=O)N[C@H](Cc2ccc(C)cc2)C(=O)NO)cc1`, the inhibition result in [1], in [5], in [6] and in data set [7] was “inactive” each time. Also, the inhibition entry in data set [2] was “Active”. Also, the Ratio IC50 in [3] is greater than 5. Besides, the result in the data set with Mus musculus [4] was inactive. Further, the IC50 in [8] amounted to 4.4 nM. Moreover, the result in the data set on Mus musculus [9] was Active.

Take `CNC(=O)[C@H](Cc1c[nH]c2ccccc12)NC(=O)[C@@H](CC(=O)NO)CC(C)C` [ILOMASTAT]: the inhibition result in data set [2] is “Active”. The IC50 in data set [8] turned out to be 2.4 nM.

In the case of `COC(=O)Nc1ccc2oc3cc(S(=O)(=O)N[C@@H](C(=O)O)C(C)C)ccc3c2c1`, in the data set with Mus musculus [4], the result was inactive. Moreover, in the data set with Mus musculus [9], the result was Active.

As a reminder, the Cmax is the maximum level reached in the sampled fluid or tissue. Broadly, the Tmax is the time at which the peak concentration occurs. A word on the half-life: it is how long it takes for the measured level to halve. High values mean slow loss, low ones fast loss. Turning to `COc1ccc(CC[C@@H](NC(=O)[C@H](CCCc2ccccc2)NC(=O)CN2CCOCC2)C(=O)N[C@H](Cc2ccc(C)cc2)C(=O)NO)cc1`, the concentration in data set [10] peaked (Cmax) at 580 nM. Further, the Tmax in [11] came to 2 h. Further, the inhibition entry in [1], in data set [5], in data set [6] and in data set [7] was “inactive” in each case. For the same compound, the inhibition result in data set [2] is “Active”. For the same compound, the Ratio in [12] is greater than 20. In addition, the Ratio IC50 in [3] is greater than 5. For the same compound, the outcome in the data set on Mus musculus [4] was inactive. Further, in data set [8], the 50% inhibitory concentration (IC50) turned out to be 4.5 nM. Moreover, the half-life in data set [13] is 5 h. In the data set with Mus musculus [9], the result was Active.

For `CC(=O)N[C@@H](COCc1ccccc1)C(=O)N[C@H](CCc1ccccc1)C(=O)N[C@H](Cc1ccccc1)C(=O)NO` (Ac-Ser(Bn)-[d(hPhe)]-[dF]-{NHOH}), the inhibition result in data set [1], in data set [5], in data set [6] and in data set [7] was “inactive” each time. Moreover, in data set [14], the Ratio is greater than 1. The IC50 in data set [8] stood at 26.5 nM.
